Test results taken from ChEMBL document CHEMBL1926614, “Substituted thiazoles V. synthesis and antitumor activity of novel thiazolo[2,3-b]quinazoline and pyrido[4,3-d]thiazolo[3,2-a]pyrimidine analogues” (2012).

Assays:
Format in all cases: functional
[1] = tested on: HCT-15; assay: Growth inhibition of human HCT15 cells at 10 uM after 48 hrs by coulter counting; conditions: HCT-15, 48 h, read-out: GI
Procedure, shortened: (§1)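 Single-dose primary screen across the full NCI 60-cell-line panel. Stocks were made in DMSO and diluted in PBS to a final DMSO below 1%. Cultures at 6 × 10⁴ cells/ml were run in duplicate wells alongside PBS/DMSO vehicle controls at 37 °C in humidified 5% CO₂. Data were expressed as percent growth of treated cells.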

[2] = tested on: UACC-257; assay: Growth inhibition of human UACC257 cells at 10 uM after 48 hrs by coulter counting; conditions: UACC-257, 48 h, read-out: GI
Procedure, shortened: (§2)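 Single-dose screen in the NCI 60 human tumor cell line panel (nine subpanels). Compounds dissolved in DMSO and diluted in phosphate buffered saline, keeping final DMSO below 1%. Added in duplicate wells to cells at 6 × 10⁴ cells/ml. Controls held PBS and DMSO at matching dilutions. Incubated at 37 °C, humidified, 5% CO₂. Reported as percent growth of treated cells.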

[3] = tested on: UACC-62; assay: Growth inhibition of human UACC62 cells at 10 uM after 48 hrs by coulter counting; conditions: UACC-62, 48 h, read-out: GI; procedure, shortened: as §2
[4] = tested on: CCRF-CEM; assay: Growth inhibition of human CCRF-CEM cells at 10 uM after 48 hrs by coulter counting; conditions: read-out: GI; procedure, shortened: as §1
[5] = tested on: HL-60(TB); assay: Growth inhibition of human HL-60(TB) cells at 10 uM after 48 hrs by coulter counting; conditions: HL-60, 48 h, read-out: GI
Procedure, shortened: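 Test compound was dissolved in DMSO and diluted in phosphate-buffered saline to a final DMSO level below 1%. Dilutions were plated in duplicate with cell culture at 6 × 10⁴ cells/ml. Vehicle controls held PBS and DMSO at matching dilutions. Incubation was at 37 °C, humidified, under 5% CO₂. Data were reported as percent growth of treated cells.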

[6] = tested on: K562; assay: Growth inhibition of human K562 cells at 10 uM after 48 hrs by coulter counting; conditions: K562, 48 h, read-out: GI; procedure, shortened: as §1
[7] = tested on: MOLT-4; assay: Growth inhibition of human MOLT4 cells at 10 uM after 48 hrs by coulter counting; conditions: MOLT-4, 48 h, read-out: GI; procedure, shortened: as §1
[8] = tested on: RPMI-8226; assay: Growth inhibition of human RPMI8226 cells at 10 uM after 48 hrs by coulter counting; conditions: RPMI-8226, 48 h, read-out: GI; procedure, shortened: as §1
[9] = tested on: A549; assay: Growth inhibition of human A549 cells at 10 uM after 48 hrs by coulter counting; conditions: A549, 48 h, read-out: GI; procedure, shortened: as §1
[10] = tested on: EKVX; assay: Growth inhibition of human EKVX cells at 10 uM after 48 hrs by coulter counting; conditions: read-out: GI; procedure, shortened: as §1
[11] = tested on: HOP-62; assay: Growth inhibition of human HOP62 cells at 10 uM after 48 hrs by coulter counting; conditions: HOP-62, 48 h, read-out: GI; procedure, shortened: as §1
[12] = tested on: NCI-H226; assay: Growth inhibition of human NCI-H226 cells at 10 uM after 48 hrs by coulter counting; conditions: NCI-H226, 48 h, read-out: GI; procedure, shortened: as §1
[13] = tested on: NCI-H23; assay: Growth inhibition of human NCI-H23 cells at 10 uM after 48 hrs by coulter counting; conditions: NCI-H23, 48 h, read-out: GI; procedure, shortened: as §1
[14] = Growth inhibition of human NCI-322M cells at 10 uM after 48 hrs by coulter counting; conditions: read-out: GI; procedure, shortened: as §1
[15] = tested on: NCI-H460; assay: Growth inhibition of human NCI-H460 cells at 10 uM after 48 hrs by coulter counting; conditions: NCI-H460, 48 h, read-out: GI; procedure, shortened: as §1
[16] = tested on: NCI-H522; assay: Growth inhibition of human NCI-H522 cells at 10 uM after 48 hrs by coulter counting; conditions: NCI-H522, 48 h, read-out: GI; procedure, shortened: as §1
[17] = tested on: HCT-116; assay: Growth inhibition of human HCT116 cells at 10 uM after 48 hrs by coulter counting; conditions: HCT-116, 48 h, read-out: GI; procedure, shortened: as §1
[18] = tested on: HT-29; assay: Growth inhibition of human HT-29 cells at 10 uM after 48 hrs by coulter counting; conditions: HT-29, 48 h, read-out: GI; procedure, shortened: as §1
[19] = tested on: KM12; assay: Growth inhibition of human KM12 cells at 10 uM after 48 hrs by coulter counting; conditions: KM12, 48 h, read-out: GI; procedure, shortened: as §1
[20] = tested on: SF-268; assay: Growth inhibition of human SF268 cells at 10 uM after 48 hrs by coulter counting; conditions: SF-268, 48 h, read-out: GI; procedure, shortened: as §1
[21] = tested on: SF-295; assay: Growth inhibition of human SF295 cells at 10 uM after 48 hrs by coulter counting; conditions: SF-295, 48 h, read-out: GI; procedure, shortened: as §1
[22] = tested on: SNB-19; assay: Growth inhibition of human SNB19 cells at 10 uM after 48 hrs by coulter counting; conditions: SNB-19, 48 h, read-out: GI; procedure, shortened: as §1
[23] = tested on: SNB-75; assay: Growth inhibition of human SNB75 cells at 10 uM after 48 hrs by coulter counting; conditions: SNB-75, 48 h, read-out: GI; procedure, shortened: as §1
[24] = tested on: U-251; assay: Growth inhibition of human U251 cells at 10 uM after 48 hrs by coulter counting; conditions: U-251, 48 h, read-out: GI; procedure, shortened: as §2
[25] = tested on: LOX IMVI; assay: Growth inhibition of human LOXIMVI cells at 10 uM after 48 hrs by coulter counting; conditions: read-out: GI; procedure, shortened: as §1
[26] = tested on: M14; assay: Growth inhibition of human M14 cells at 10 uM after 48 hrs by coulter counting; conditions: M14, 48 h, read-out: GI; procedure, shortened: as §1
[27] = tested on: MDA-MB-435; assay: Growth inhibition of human MDA-MB-435 cells at 10 uM after 48 hrs by coulter counting; conditions: MDA-MB-435, 48 h, read-out: GI; procedure, shortened: as §1
[28] = tested on: SK-MEL-2; assay: Growth inhibition of human SK-MEL-2 cells at 10 uM after 48 hrs by coulter counting; conditions: SK-MEL-2, 48 h, read-out: GI; procedure, shortened: as §1
[29] = tested on: SK-MEL-28; assay: Growth inhibition of human SK-MEL-28 cells at 10 uM after 48 hrs by coulter counting; conditions: SK-MEL-28, 48 h, read-out: GI; procedure, shortened: as §1
[30] = tested on: SK-MEL-5; assay: Growth inhibition of human SK-MEL-5 cells at 10 uM after 48 hrs by coulter counting; conditions: SK-MEL-5, 48 h, read-out: GI; procedure, shortened: as §1
[31] = tested on: NCI/ADR-RES; assay: Growth inhibition of human NCI/ADR-RES cells at 10 uM after 48 hrs by coulter counting; conditions: read-out: GI; procedure, shortened: as §1
[32] = tested on: A498; assay: Growth inhibition of human A498 cells at 10 uM after 48 hrs by coulter counting; conditions: A498, 48 h, read-out: GI; procedure, shortened: as §1
[33] = tested on: ACHN; assay: Growth inhibition of human ACHN cells at 10 uM after 48 hrs by coulter counting; conditions: read-out: GI; procedure, shortened: as §1
[34] = tested on: CAKI-1; assay: Growth inhibition of human Caki1 cells at 10 uM after 48 hrs by coulter counting; conditions: CAKI-1, 48 h, read-out: GI; procedure, shortened: as §1
[35] = tested on: UO-31; assay: Growth inhibition of human UO31 cells at 10 uM after 48 hrs by coulter counting; conditions: UO-31, 48 h, read-out: GI; procedure, shortened: as §2
[36] = tested on: DU-145; assay: Growth inhibition of human DU145 cells at 10 uM after 48 hrs by coulter counting; conditions: DU-145, 48 h, read-out: GI; procedure, shortened: as §1
[37] = tested on: MCF7; assay: Growth inhibition of human MCF7 cells at 10 uM after 48 hrs by coulter counting; conditions: MCF7, 48 h, read-out: GI; procedure, shortened: as §1
[38] = tested on: BT-549; assay: Growth inhibition of human BT549 cells at 10 uM after 48 hrs by coulter counting; conditions: BT-549, 48 h, read-out: GI; procedure, shortened: as §1
[39] = tested on: T47D; assay: Growth inhibition of human T47D cells at 10 uM after 48 hrs by coulter counting; conditions: read-out: GI; procedure, shortened: as §2
[40] = tested on: OVCAR-8; assay: Growth inhibition of human OVCAR8 cells at 10 uM after 48 hrs by coulter counting; conditions: OVCAR-8, 48 h, read-out: GI; procedure, shortened: as §1
[41] = tested on: 786-0; assay: Growth inhibition of human 786-0 cells at 10 uM after 48 hrs by coulter counting; conditions: 786-0, 48 h, read-out: GI; procedure, shortened: as §1
[42] = tested on: SN12C; assay: Growth inhibition of human SN12C cells at 10 uM after 48 hrs by coulter counting; conditions: read-out: GI; procedure, shortened: as §1
[43] = tested on: TK-10; assay: Growth inhibition of human TK10 cells at 10 uM after 48 hrs by coulter counting; conditions: TK-10, 48 h, read-out: GI; procedure, shortened: as §2

## CCN1CC2=C(N=C3SC=C(C)N3C2c2ccc(OC)cc2)/C(=C/c2ccc(OC)cc2)C1 (stereo not drawn)
[1]
  inhibition of growth at 10 µM: > 10%
[2]
  inhibition of growth at 10 µM: > 10%
[3]
  inhibition of growth at 10 µM: > 10%
[4]
  inhibition of growth at 10 µM: > 10%
[5]
  inhibition of growth at 10 µM: > 10%
[6]
  inhibition of growth at 10 µM: > 10%
[7]
  inhibition of growth at 10 µM: > 10%
[8]
  inhibition of growth at 10 µM: > 10%
[9]
  inhibition of growth at 10 µM: > 10%
[10]
  inhibition of growth at 10 µM: > 10%
[11]
  inhibition of growth at 10 µM: > 10%
[12]
  inhibition of growth at 10 µM: > 10%
[13]
  inhibition of growth at 10 µM: > 10%
[14]
  inhibition of growth at 10 µM: > 10%
[15]
  inhibition of growth at 10 µM: > 10%
[16]
  inhibition of growth at 10 µM: > 10%
[17]
  inhibition of growth at 10 µM: > 10%
[18]
  inhibition of growth at 10 µM: > 10%
[19]
  inhibition of growth at 10 µM: > 10%
[20]
  inhibition of growth at 10 µM: > 10%
[21]
  inhibition of growth at 10 µM: > 10%
[22]
  inhibition of growth at 10 µM: > 10%
[23]
  inhibition of growth at 10 µM: 12.5%
[24]
  inhibition of growth at 10 µM: > 10%
[25]
  inhibition of growth at 10 µM: > 10%
[26]
  inhibition of growth at 10 µM: > 10%
[27]
  inhibition of growth at 10 µM: > 10%
[28]
  inhibition of growth at 10 µM: > 10%
[29]
  inhibition of growth at 10 µM: > 10%
[30]
  inhibition of growth at 10 µM: > 10%
[31]
  inhibition of growth at 10 µM: > 10%
[32]
  inhibition of growth at 10 µM: > 10%
[33]
  inhibition of growth at 10 µM: > 10%
[34]
  inhibition of growth at 10 µM: > 10%
[35]
  inhibition of growth at 10 µM: 35.5%
[36]
  inhibition of growth at 10 µM: > 10%
[37]
  inhibition of growth at 10 µM: > 10%
[38]
  inhibition of growth at 10 µM: > 10%
[39]
  inhibition of growth at 10 µM: > 10%
[40]
  inhibition of growth at 10 µM: > 10%
[41]
  inhibition of growth at 10 µM: > 10%
[42]
  inhibition of growth at 10 µM: > 10%
[43]
  inhibition of growth at 10 µM: > 10%
